Measurements from ChEMBL document CHEMBL2407075, “Sulphonamido-quinoxalines: search for anticancer agent” (Eur J Med Chem, 2013).

Experiments:
Assay type in all cases: functional
[1] = Growth inhibition of human HCC2998 cells assessed as cell growth at 10^-8 M after 48 hrs by sulforhodamine B assay; conditions: HCC 2998, 48 h, read-out: Activity
Method in brief: (§1)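 Five-dose screen at NCI. Cells in RPMI 1640 with 5% FBS and 2 mM L-glutamine, seeded at 5000–40,000 cells/well and grown 24 h at 37 °C, 5% CO2 before dosing, with time-zero plates TCA-fixed. Drug diluted from DMSO stock to 0.01, 0.1, 1, 10 and 100 µM final, 48 h. Cells fixed with cold TCA (10% final), stained with 0.4% SRB and read at 515 nm. Percent growth from Tz, control and test absorbances; GI50, TGI and LC50 from dose-response curves.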

K562 = assay: Growth inhibition of human K562 cells after 48 hrs by sulforhodamine B assay; conditions: K562, 48 h; for CC50: read-out: LC50 (the source's name)
Method in brief: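 Five-dose NCI 60 screen at 0.01, 0.1, 1, 10 and 100 µM, 48 h exposure after 24 h preincubation, in RPMI 1640 with 5% FBS and 2 mM glutamine. Fixed with TCA (10% final for adherent cells, 16% for suspension cells), stained with SRB, A515 read. Percent growth uses time-zero (Tz), control and treated plates. GI50, TGI and LC50 are read from the dose-response curves.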

UACC-257 = assay: Growth inhibition of human UACC257 cells assessed as cell growth at 10^-7 M after 48 hrs by sulforhodamine B assay; conditions: UACC-257, 48 h, read-out: Activity
SN12C [2] = assay: Growth inhibition of human SN12C cells after 48 hrs by sulforhodamine B assay; conditions: for CC50: read-out: LC50 (the source's name)
Method in brief: (§2)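 Adherent cells in RPMI 1640 with 5% FBS and 2 mM L-glutamine were plated at 5000–40,000 cells/well and grown 24 h. Five concentrations (0.01–100 µM, DMSO stock) were added for 48 h at 37 °C. Cells were fixed with cold TCA (10% final) and stained with SRB, read at 515 nm. GI50 came from log concentration–growth curves against time-zero and control plates.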

[3] = Growth inhibition of human HCC2998 cells after 48 hrs by sulforhodamine B assay; conditions: HCC 2998, 48 h; for CC50: read-out: LC50 (the source's name); method in brief: as §2
NCI-H522 = assay: Growth inhibition of human NCI-H522 cells assessed as cell growth at 10^-7 M after 48 hrs by sulforhodamine B assay; conditions: NCI-H522, 48 h, read-out: Activity
HCT-15 = assay: Growth inhibition of human HCT15 cells assessed as cell growth at 10^-4 M after 48 hrs by sulforhodamine B assay; conditions: HCT-15, 48 h, read-out: Activity; method in brief: as §1
SK-OV-3 = assay: Growth inhibition of human SKOV3 cells assessed as cell growth at 10^-7 M after 48 hrs by sulforhodamine B assay; conditions: SK-OV-3, 48 h, read-out: Activity
DU-145 [4] = assay: Growth inhibition of human DU145 cells after 48 hrs by sulforhodamine B assay; conditions: DU-145, 48 h; for CC50: read-out: LC50 (the source's name); method in brief: as §2
786-0 = assay: Growth inhibition of human 786-0 cells assessed as cell growth at 10^-8 M after 48 hrs by sulforhodamine B assay; conditions: 786-0, 48 h, read-out: Activity
Method in brief: (§3)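 Five-dose NCI-60 run (0.01, 0.1, 1, 10 and 100 µM, as 10-fold dilutions from a DMSO stock made at 400× the top final level). Cells were grown in RPMI 1640 with 5% FBS and 2 mM glutamine and plated for 24 h. They were then exposed for 48 h at 37 °C and 5% CO2. TCA fixation was followed by SRB staining with A515 read-out. Percent growth was taken relative to time-zero and control plates.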

A549 = assay: Growth inhibition of human A549/ATCC cells assessed as cell growth at 10^-5 M after 48 hrs by sulforhodamine B assay; conditions: A549, 48 h, read-out: Activity; method in brief: as §3
UO-31 [5] = assay: Growth inhibition of human UO31 cells assessed as cell growth at 10^-6 M after 48 hrs by sulforhodamine B assay; conditions: UO-31, 48 h, read-out: Activity
IGROV-1 = assay: Growth inhibition of human IGROV1 cells assessed as cell growth at 10^-7 M after 48 hrs by sulforhodamine B assay; conditions: IGROV-1, 48 h, read-out: Activity
TK-10 = assay: Growth inhibition of human TK10 cells after 48 hrs by sulforhodamine B assay; conditions: TK-10, 48 h; for CC50: read-out: LC50 (the source's name); method in brief: as §2
A498 = assay: Growth inhibition of human A498 cells assessed as cell growth at 10^-5 M after 48 hrs by sulforhodamine B assay; conditions: A498, 48 h, read-out: Activity; method in brief: as §3
CAKI-1 = assay: Growth inhibition of human CAKI-1 cells assessed as cell growth at 10^-7 M after 48 hrs by sulforhodamine B assay; conditions: CAKI-1, 48 h, read-out: Activity; method in brief: as §3
RXF 393 [6] = assay: Growth inhibition of human RXF393 cells after 48 hrs by sulforhodamine B assay; conditions: RXF 393, 48 h; for CC50: read-out: LC50 (the source's name); method in brief: as §2
T47D = assay: Growth inhibition of human T47D cells assessed as cell growth at 10^-4 M after 48 hrs by sulforhodamine B assay; conditions: read-out: Activity
UO-31 [7] = assay: Growth inhibition of human UO31 cells assessed as cell growth at 10^-8 M after 48 hrs by sulforhodamine B assay; conditions: UO-31, 48 h, read-out: Activity
DU-145 [8] = assay: Growth inhibition of human DU145 cells assessed as cell growth at 10^-4 M after 48 hrs by sulforhodamine B assay; conditions: DU-145, 48 h, read-out: Activity; method in brief: as §3
NCI-H226 = assay: Growth inhibition of human NCI-H226 cells after 48 hrs by sulforhodamine B assay; conditions: NCI-H226, 48 h, read-out: LC50 (the source's name); method in brief: as §2
SF-295 = assay: Growth inhibition of human SF295 cells assessed as cell growth at 10^-4 M after 48 hrs by sulforhodamine B assay; conditions: SF-295, 48 h, read-out: Activity
NCI-H460 = assay: Growth inhibition of human NCI-H460 cells assessed as cell growth at 10^-6 M after 48 hrs by sulforhodamine B assay; conditions: NCI-H460, 48 h, read-out: Activity
MCF7 = assay: Growth inhibition of human MCF7 cells assessed as cell growth at 10^-8 M after 48 hrs by sulforhodamine B assay; conditions: MCF7, 48 h, read-out: Activity
OVCAR-5 = assay: Growth inhibition of human OVCAR5 cells assessed as cell growth at 10^-6 M after 48 hrs by sulforhodamine B assay; conditions: OVCAR-5, 48 h, read-out: Activity
RXF 393 [9] = assay: Growth inhibition of human RXF393 cells assessed as cell growth at 10^-5 M after 48 hrs by sulforhodamine B assay; conditions: RXF 393, 48 h, read-out: Activity
SN12C [10] = assay: Growth inhibition of human SN12C cells assessed as cell growth at 10^-7 M after 48 hrs by sulforhodamine B assay; conditions: read-out: Activity

Row | Compound | growth at 0.01 µM [1] [%] | TGI (K562) [µM] | CC50 (K562) [µM] | growth at 0.1 µM (UACC-257) [%] | TGI (SN12C [2]) [µM] | CC50 (SN12C [2]) [µM] | CC50 [3] [µM] | growth at 0.1 µM (NCI-H522) [%] | growth at 100 µM (HCT-15) [%] | growth at 0.1 µM (SK-OV-3) [%] | TGI (DU-145 [4]) [µM] | CC50 (DU-145 [4]) [µM] | growth at 0.01 µM (786-0) [%] | growth at 10 µM (A549) [%] | growth at 1 µM (UO-31 [5]) [%] | growth at 0.1 µM (IGROV-1) [%] | TGI (TK-10) [µM] | CC50 (TK-10) [µM] | growth at 10 µM (A498) [%] | growth at 0.1 µM (CAKI-1) [%] | other results
1 | O=S(=O)(Nc1ccc(Cl)cc1)c1ccc2nc(-c3ccccc3)c(-c3ccccc3)nc2c1 | 99 | > 100 | > 100 | 99 | > 100 | > 100 | > 100 | 90 | 68 | 99 | > 100 | > 100 | 97 | 5 | 90 | 101 | > 100 | > 100 | -5 | 88 | TGI [3]: > 100 µM; CC50 (RXF 393 [6]): > 100 µM; growth at 100 µM (T47D): 37%; growth at 0.01 µM (UO-31 [7]): 87%; growth at 100 µM (DU-145 [8]): 65%; CC50 (NCI-H226): > 100 µM; growth at 100 µM (SF-295): 77%; growth at 1 µM (NCI-H460): 94%; growth at 0.01 µM (MCF7): 95%; growth at 1 µM (OVCAR-5): 90%; growth at 10 µM (RXF 393 [9]): -41%; growth at 0.1 µM (SN12C [10]): 96%
2 | O=S(=O)(Nc1ccccn1)c1ccc2nc(-c3ccccc3)c(-c3ccccc3)nc2c1 | 99 | > 100 | > 100 | 103 | > 100 | > 100 | > 100 | 88 | 63 | 98 | > 100 | > 100 | 100 | 9 | 85 | 104 | > 100 | > 100 | -8 | 93 | GI50 (K562): 2.72 µM; GI50 (RXF 393 [6]): 2.14 µM; CC50 (RXF 393 [6]): > 100 µM; growth at 100 µM (T47D): -1%; growth at 0.01 µM (UO-31 [7]): 88%; growth at 100 µM (DU-145 [8]): 59%; CC50 (NCI-H226): > 100 µM; growth at 100 µM (SF-295): 40%; growth at 1 µM (NCI-H460): 94%; growth at 0.01 µM (MCF7): 95%; growth at 1 µM (OVCAR-5): 104%; growth at 10 µM (RXF 393 [9]): -44%; growth at 0.1 µM (SN12C [10]): 93%
